# A selection: hits, their analogues and other compounds. The true share with any hit is near 2.2%.
# VIM-2 inhibitor – inhibitors of Pseudomonas aeruginosa VIM-2 metallo-beta-lactamase | inhibition, % at 5.6 µM | hit rate 0.89% among 290,000 | purified VIM-2, nitrocefin hydrolysis, epi-absorbance fluorescence;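 active = inhibition above the mean of all tested compounds plus 3 SD, cutoff set per screening run, cut at about 7.5% in these data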;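 note: red hydrolysis product quenches plate fluorescence so inhibitors raise well fluorescence; 0% = enzyme with DMSO and 100% = DMSO without enzyme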
# EBV gp42 inh – EBV gp42 inhibition; hit rate 0.42% among 220,000; Fluorescence polarization binding assay, mP read-out; inhibition, % (tested at 21.74 µM); AID 1085; Q1HVG2; in the data active = inhibition above about 50%
# Target sequence (Q1HVG2 whole entry, looked up): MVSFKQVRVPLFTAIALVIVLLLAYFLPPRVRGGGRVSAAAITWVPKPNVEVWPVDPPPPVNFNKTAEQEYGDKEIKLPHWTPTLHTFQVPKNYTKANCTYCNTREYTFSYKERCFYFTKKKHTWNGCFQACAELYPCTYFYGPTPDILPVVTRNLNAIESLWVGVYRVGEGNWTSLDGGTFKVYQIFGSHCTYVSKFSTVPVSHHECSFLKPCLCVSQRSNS
# Bcl-xL primary – inhibitors of human Bcl-xL | GST-Bcl-xL / FITC-Bim BH3 peptide fluorescence polarization | inhibition, % at 10.9 µM | Q07817 | AID 2129 | hit rate 0.7% among 320,000;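 active = inhibition above the mean of all tested compounds plus 3 SD, cutoff set per campaign, cut at about 30% in these data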;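 note: 0% = DMSO wells and 100% = unlabeled Bim-BH3 peptide competitor; inhibitors lower millipolarization by displacing the labeled peptide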
# Target sequence (Q07817 whole entry, looked up): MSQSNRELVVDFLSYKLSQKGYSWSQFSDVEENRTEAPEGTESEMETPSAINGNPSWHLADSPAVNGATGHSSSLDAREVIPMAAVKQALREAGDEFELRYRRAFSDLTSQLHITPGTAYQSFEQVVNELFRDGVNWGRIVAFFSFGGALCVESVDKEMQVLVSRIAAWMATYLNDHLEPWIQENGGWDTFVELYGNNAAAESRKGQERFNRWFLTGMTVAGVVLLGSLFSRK
# MEX-5 binding – C. elegans MEX-5 TCR-2 RNA binding activity; Q9XUB2; MEX-5/FITC-TCR2 RNA binding, fluorescence polarization; active compounds read low; activity score (negative = inhibition of binding), % at 10 µM; hit rate 0.38% among 300,000;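 active = inhibition past about -25% in most replicates, and total fluorescence under double the plate's negative control median, limit read from the data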;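 note: 0% = DMSO and -100% = 5 µM competing unlabeled TCR2 RNA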
# IMP-1 inh-1 – inhibitors of Pseudomonas aeruginosa IMP-1 metallo-beta-lactamase; purified IMP-1, nitrocefin hydrolysis, epi-absorbance fluorescence; inhibition, % at 5.6 µM; hit rate 0.45% among 290,000;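 active = inhibition above the mean plus 3 SD of all compounds in the same screening run, cut at about 4.5% in these data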;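 note: 0% = IMP-1 with DMSO and 100% = DMSO wells lacking enzyme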
#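 System: Purified recombinant IMP-1 metallo-beta-lactamase enzyme | Measured by: Fluorescence quenching readout, ex 480/em 530 nm | Replication: Singlicate | Incubation: 15 min preincubation plus 25 min reaction at 25 °C | Evaluation: Percent inhibition from optical density relative to buffer-blank wells | Benchmarks: DMSO with and without IMP-1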
# GLD-1 TGE inh – GLD-1-TGE RNA interaction inhibition (C. elegans); Q17339; purified GLD-1 + fluorescein TGE RNA, fluorescence polarization; inhibition, % at 5.96 µM; hit rate 0.44% among 320,000; AID 2280;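 active = percent inhibition above a per-plate cutoff, the plate mean of test compounds plus 3 SD, cut at about 30% in these data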;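 note: 0% = DMSO wells with GLD-1 and probe and 100% = wells lacking GLD-1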
# IMP-1 inh-2 – selectivity counter-screen for VIM-2 inhibitors: IMP-1 metallo-beta-lactamase inhibitors | shares compounds with VIM-2 inhibitor | inhibition, % at 5.6 µM | AID 1856 | purified IMP-1, nitrocefin hydrolysis, epi-absorbance fluorescence | 1,300 tested, under 10 active; call rule not given here;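 note: 0% = enzyme with vehicle and 100% = vehicle without enzyme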
# VIM-2 FRET ctr – inhibits VIM-2 in FRET assay to exclude epi-absorbance artifacts | shares compounds with VIM-2 inhibitor | purified VIM-2, CCF2 FRET substrate hydrolysis | inhibition, % at 5.6 µM | hit rate 23% among 1,300;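 active = inhibition above the mean of all tested compounds plus 3 SD, cut at about 19% in these data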;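 note: 0% = VIM-2 plus DMSO and 100% = no enzyme wells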
# TEM-1 inh – selectivity counter-screen for VIM-2 inhibitors: E. coli TEM-1 inhibitors. shares compounds with VIM-2 inhibitor. Purified TEM-1, nitrocefin hydrolysis, epi-absorbance fluorescence. inhibition, % at 5.6 µM. hit rate 3% among 1,300. AID 1866;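 active = inhibition above that campaign's mean inhibition plus 3 SD, cut at about 0.46% in these data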;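 note: 0% = TEM-1 with DMSO and 100% = TEM-1 with 100 µM potassium clavulanate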
# Target sequence (P62593 whole entry, looked up): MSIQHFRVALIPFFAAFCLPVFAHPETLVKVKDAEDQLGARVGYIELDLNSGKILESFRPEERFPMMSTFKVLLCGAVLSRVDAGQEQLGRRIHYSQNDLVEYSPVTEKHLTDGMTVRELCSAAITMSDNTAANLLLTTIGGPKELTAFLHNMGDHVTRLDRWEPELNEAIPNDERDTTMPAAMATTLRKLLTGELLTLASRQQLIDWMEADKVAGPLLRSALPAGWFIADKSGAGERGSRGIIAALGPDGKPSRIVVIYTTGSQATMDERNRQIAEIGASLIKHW
# VIM-2 confirm 2 – confirmation of P. aeruginosa VIM-2 metallo-beta-lactamase inhibitors | shares compounds with VIM-2 inhibitor | purified VIM-2, nitrocefin hydrolysis, epi-absorbance | inhibition, % at 5.6 µM | hit rate 96% among 1,300 | AID 2187;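 active = inhibition of the VIM-2 beta-lactamase enzyme above about 11% from the earlier first-round screen, limit read from the data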;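 note: 0% = VIM-2 with DMSO and 100% = buffer wells without enzyme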
# Starred values were filed as active, the others as inactive; · = not tested or not shown.
SMILES,VIM-2 inhibitor,EBV gp42 inh,Bcl-xL primary,MEX-5 binding,IMP-1 inh-1,GLD-1 TGE inh,IMP-1 inh-2,VIM-2 FRET ctr,TEM-1 inh,VIM-2 confirm 2
Cc1ccc(-n2c(-c3nn(C)c(C)c3Cl)n[nH]c2=S)cc1,18.9*,-12.5,-13.1,4.3,-4.2,7.8,-3.6,54.0*,-7.9,36.5*
Cc1ccc(-c2ccc(/C=N/n3cnnc3)o2)cc1Cl,21.4*,-14.2,-0.7,-1.9,-3.6,-9.0,-3.8,-8.9,-7.1,44.5*
c1ccc(Nc2ccc3c4c(cccc24)CC3)cc1,2.2,-9.5,11.3,-1.5,-2.1,-9.1,·,·,·,·
CN1CCN(Cc2cc(COCc3ccccc3)c3cccnc3c2O)CC1,12.4*,-17.4,8.2,-0.4,-2.4,-6.8,-3.2,32.7*,-4.8,33.0*
Cn1c(SCC(=O)O)nc2sc3c(c2c1=O)CCC3,13.9*,·,·,0.0,-2.1,·,-3.5,30.1*,-6.2,21.8*
Cn1c2ccccc2c(=O)c2ccc(F)cc21,13.0*,·,4.2,-1.9,-4.5,-4.6,-2.4,-22.5,-9.5,23.6*
NS(=O)(=O)c1ccc(NS(=O)(=O)c2ccc(NC(=O)c3ccc(-c4ccccc4)cc3)cc2)cc1,-0.7,15.7,6.5,1.8,0.8,0.6,·,·,·,·
NC(=O)c1ccccc1N/C=C1\CCCCC1=O,0.7,6.1,-0.5,-0.4,-2.0,0.1,·,·,·,·
Cc1cccc(CSc2nc(N)c(C#N)c(-c3cccs3)c2C#N)c1,-2.3,-1.8,6.4,-1.2,-3.5,3.8,·,·,·,·
Cc1cc(C)c2nc(C)cc(N/N=C/c3ccc(O)cc3)c2c1,13.4*,·,-12.1,0.3,-0.8,3.2,-3.0,-2.8,-6.2,19.3*
CCOC(=O)c1cnc2c(Cl)c(Cl)ccc2c1N1CCN(C)CC1,15.3*,8.2,-1.1,-0.6,1.5,8.5,-2.7,0.6,-9.1,24.0*
Cc1csc2c(C#N)c(=O)c3c(n12)CCC3,13.9*,3.0,1.5,1.5,-0.9,-1.7,-3.7,-6.0,-8.6,21.7*
Cn1cc(Cl)c(-c2n[nH]c(=S)n2C2CCCCC2)n1,42.3*,-2.7,3.8,1.9,-0.4,3.1,-2.7,60.2*,-8.0,42.8*
Cc1c(NC(=O)C(C)OC(=O)c2ncc(Cl)c(Cl)c2Cl)c(=O)n(-c2ccccc2)n1C (stereo not drawn),·,·,-3.1,0.5,·,4.3,·,·,·,·
Clc1cccc(-c2ccc(/C=N/n3cnnc3)o2)c1,18.7*,-2.4,-0.2,0.9,0.6,6.1,-0.9,-3.2,1.9*,33.3*
Cc1cc(Cl)ccc1OCC(=O)NCCCn1ccnc1,-7.5,-5.8,1.5,-2.1,-2.5,4.8,·,·,·,·
COc1cc(OC)c2nc(C)c3c(c2c1)N(c1ccc(O)cc1)CC3,56.5*,-4.5,8.5,-0.2,-1.4,-0.5,-4.2,-30.9,-5.8,68.9*
Oc1ccccc1-c1nc(NCc2ccco2)c2ccccc2n1,-2.0,-24.0,1.7,-10.2,-4.4,12.1,·,·,·,·
Cc1ccc(-c2csc3n[nH]c(=S)n23)cc1,46.5*,-41.1,-2.1,1.0,0.4,3.9,-1.5,69.6*,-3.1,56.7*
Cc1ccc(C=C2C(=O)c3ccccc3C2=O)o1,-0.5,43.4,6.9,-2.5,-2.8,-3.7,·,·,·,·
Oc1ccc(-c2n[nH]c(=S)n2-c2ccc3c(c2)OCCO3)c(O)c1,16.9*,13.1,10.8,·,-5.0,7.9,-2.4,35.5*,-8.2,18.9*
O=C1c2cccc3cccc(c23)C(=O)N1c1nncs1,12.9*,-2.3,3.5,-0.4,-0.1,3.7,-2.8,4.1,-3.2,24.4*
O=C(Cn1cc(C(F)(F)F)ccc1=O)N1CCc2ccccc2C1,·,·,1.7,·,·,-1.1,·,·,·,·
C/C(=N\NC(=S)NC(C)C)c1ccc(-n2ccnc2)cc1,77.3*,-4.8,4.2,1.4,-1.5,-5.0,-1.7,-11.5,-7.4,86.4*
Cc1ccccc1CN1CCC(n2nccc2NC(=O)CCOc2ccccc2)CC1,0.9,·,2.8,·,-0.7,-6.7,·,·,·,·
SMILES,VIM-2 inhibitor,EBV gp42 inh,Bcl-xL primary,MEX-5 binding,IMP-1 inh-1,GLD-1 TGE inh,IMP-1 inh-2,VIM-2 FRET ctr,TEM-1 inh,VIM-2 confirm 2
Cc1nn(-c2ccccc2)nc1CNC(=O)C1CC1,-1.3,-13.5,2.4,-0.6,-0.5,10.1,·,·,·,·
CC(C)(C)c1ccc(-c2n[nH]c(=S)n2CCCN2CCOCC2)cc1,13.3*,0.0,-6.6,-0.4,-2.1,4.2,-4.2,33.3*,-8.2,21.7*
COc1ccc2ccccc2c1C(O)c1nccn1C (stereo not drawn),12.6*,60.3*,173.1*,-4.0,0.5,145.0*,-0.4,-1.6,-1.3,11.2*
COc1cccc(-n2c(CCn3nc(C)c([N+](=O)[O-])c3C)n[nH]c2=S)c1,13.8*,-5.5,-1.2,1.7,-2.6,0.0,-2.8,37.6*,-4.5,25.0*
CCN(CC)CCOc1ncnc2c1oc1ccccc12,14.6*,-12.2,4.7,0.2,-0.3,0.8,-2.8,1.0,-4.9,13.8*
CCOc1cccc(C(=O)NC(=S)Nc2ccc(N3CCN(CC)CC3)cc2)c1,44.5*,-7.9,2.8,0.0,-0.7,3.6,-3.5,-3.8,-8.0,76.7*
COc1ccc(Cn2c(=O)[nH]c3cc(C(=O)Nc4ccc(N5CCN(C)CC5)cc4)ccc32)cc1,15.7*,-0.6,4.8,-0.2,-1.9,-9.6,-1.6,-5.4,-4.6,42.1*
COc1ccc(Cl)cc1S(=O)(=O)N1CCN(C(=O)c2n[nH]c(=O)c3ccccc23)CC1,·,·,·,·,·,5.5,·,·,·,·
O=[N+]([O-])c1cc(-c2ccc(/C=N\n3cnnc3)o2)cc([N+](=O)[O-])c1,54.4*,·,10.3,-2.8,-2.3,-1.4,-3.8,-0.8,-6.6,66.0*
Cc1ccccc1/C=C/c1cc[n+](C)cc1,0.0,-37.3,-6.5,2.6,-2.3,2.3,·,·,·,·
COc1ccc2[nH]c(=O)c(CN(Cc3cccnc3)Cc3nnnn3CC3CCCO3)cc2c1 (stereo not drawn),-0.5,-27.0,4.8,1.0,-1.4,-5.8,·,·,·,·
Cc1cc(NC(=O)CSc2nnc(CNC(=O)c3ccccc3)o2)no1,-4.8,·,0.0,0.2,-3.0,-6.4,·,·,·,·
